Laboratory results reported in ChEMBL document CHEMBL4028895, “Structure-Activity Relationships and Biological Characterization of a Novel, Potent, and Serum Stable C-X-C Chemokine Receptor Type 4 (CXCR4) Antagonist” (J Med Chem, 2017).
Activity calls are given as the source filed them. No cut-off for these calls is given here. Positions of bridges follow the written chain, without caps; N, C: chain ends. Non-standard residues stand in square brackets, D forms with d. Residues, ends and D or L forms follow the SMILES beside them. 2Nal = N[C@@H](Cc1ccc2ccccc2c1)C(=O)O; Pen = CC(C)(S)[C@H](N)C(=O)O

Key:
[1] = biological target: T1, C-X-C chemokine receptor type 4 (Homo sapiens, UniProt P61073); experiment: Inhibition of anti-CXCR4 PE antibody clone 12G5 binding to CXCR4 in human CCRF-CEM cells preincubated for 30 mins followed by anti-CXCR4 PE antibody clone 12G5 addition measured after 30 mins by flow cytometric method; assay type: cell-based
Summary of the method: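 5×10^5 CCRF-CEM cells (human T leukemia, CXCR4-overexpressing) were preincubated with peptide (10 pM–10 μM) in PBS with 0.2% BSA and 0.1% NaN3 for 30 min at 37 °C, 5% CO2. They were then labeled 30 min with anti-CXCR4 PE antibody (clone 12G5) and read by flow cytometry.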

[2] = biological target: T1, C-X-C chemokine receptor type 4; conditions: 10 nM
[3] = biological target: T1, C-X-C chemokine receptor type 4; experiment: Displacement of [125I]-CXCL12 from CXCR4 in human CCRF-CEM cells after 1 hr by gamma counting method; assay type: cell-based
Summary of the method: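 CCRF-CEM cells suspended in binding buffer (PBS, 5 mM MgCl2, 1 mM CaCl2, 0.25% BSA, pH 7.4) with competitor from 10 pM to 10 μM and 60 pM 125I-CXCL12 (2200 Ci/mmol) tracer. Bound radioactivity counted on a γ counter after 1 h at 4 °C, expressed as percent of total counts. One-site fit gave IC50; mean ± SD of three experiments.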

[4] = biological target: T1, C-X-C chemokine receptor type 4; conditions: 10 nM; remark: listed apart in the source
[5] = Metabolic stability in 90% human serum assessed as parent compound remaining at 1 mM measured at 15 mins by ESI-RP-HPLC method; assay type: ADME, cell-free; conditions: read-out: Stability
Summary of the method: (§1)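 Peptide water solution (1 mM, 10 μL) mixed with 90 μL human serum, giving 0.1 mM peptide in 90% serum, at 37 °C. Aliquots taken at 0, 15, 30, 60, 90 and 120 min. Proteins precipitated with ACN (0.1% TFA) and spun 12 000 rpm, 15 min, 4 °C. Supernatant run on ESI-RP-HPLC; relative amount from A230 peak integration.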

[6] = biological target: Atypical chemokine receptor 3 (Homo sapiens) (UniProt P25106); experiment: Inhibition of anti-CXCR7 APC antibody clone 11G8 binding to CXCR7 in human MCF7 cells at 0.01 to 10 uM preincubated for 30 mins followed by anti-CXCR7 APC antibody clone 11G8 addition measured after 30 mins by flow cytometric method; assay type: cell-based
Summary of the method: (§2)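 Selectivity runs: peptide preincubated 30 min at 37 °C, 5% CO2 in PBS with 0.2% BSA and 0.1% NaN3, then cells labeled with receptor antibody and read by flow cytometry. CXCR3: COLO205 colorectal cells, anti-CXCR3 FITC antibody. CXCR7: MCF-7 breast cells, anti-CXCR7 APC antibody (clone 11G8). Results given as mean ± SD.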

[7] = Metabolic stability in 90% human serum assessed as parent compound remaining at 1 mM measured at 120 mins by ESI-RP-HPLC method; assay type: ADME, cell-free; conditions: read-out: Stability; summary of the method: as §1
[8] = biological target: T2, C-X-C chemokine receptor type 3 (Homo sapiens) (UniProt P49682); experiment: Inhibition of anti-CXCR3 FITC antibody clone 1C6/clone 49801 binding to CXCR3 in human COLO205 cells at 0.01 to 10 uM preincubated for 30 mins followed by anti-CXCR3 FITC antibody clone 1C6/clone 49801 addition measured after 30 mins by flow cytometric method; assay type: cell-based; summary of the method: as §2
T2 sequence (whole entry): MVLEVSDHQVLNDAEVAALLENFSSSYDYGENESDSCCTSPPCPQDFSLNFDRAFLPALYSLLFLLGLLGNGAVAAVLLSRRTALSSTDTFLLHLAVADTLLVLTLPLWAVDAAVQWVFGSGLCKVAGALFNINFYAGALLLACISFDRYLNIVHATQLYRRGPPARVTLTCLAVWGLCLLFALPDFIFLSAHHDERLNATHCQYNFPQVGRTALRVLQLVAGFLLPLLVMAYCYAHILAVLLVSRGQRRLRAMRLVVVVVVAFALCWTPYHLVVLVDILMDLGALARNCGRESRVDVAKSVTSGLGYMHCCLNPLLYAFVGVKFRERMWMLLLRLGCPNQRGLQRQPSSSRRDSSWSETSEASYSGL

[9] = biological target: T1, C-X-C chemokine receptor type 4; conditions: 10 nM; remark: listed apart in the source
[10] = Metabolic stability in 90% human serum assessed as parent compound remaining at 1 mM measured at 90 mins by ESI-RP-HPLC method; assay type: ADME, cell-free; conditions: read-out: Stability; summary of the method: as §1
[11] = biological target: T1, C-X-C chemokine receptor type 4; conditions: 1 to 100 nM
[12] = Metabolic stability in 90% human serum assessed as parent compound remaining at 1 mM measured at 30 mins by ESI-RP-HPLC method; assay type: ADME, cell-free; conditions: read-out: Stability; summary of the method: as §1
[13] = Metabolic stability in 90% human serum assessed as parent compound remaining at 1 mM measured at 60 mins by ESI-RP-HPLC method; assay type: ADME, cell-free; conditions: read-out: Stability; summary of the method: as §1
Serum [14] = experiment: Drug level in 90% human serum treated with (4R,7S,10S,13S,16R)-16-((S)-2-((S)-2-amino-5-guanidinopentanamido)propanamido)-7,10-dibenzyl-13-(3-guanidinopropyl)-6,9,12,15-tetraoxo-1,2-dithia-5,8,11,14-tetraazacycloheptadecane-4-carboxylic acid at 1 mM after 15 mins by ESI-RP-HPLC method; assay type: ADME, cell-free; conditions: 0.25 h, 1000 µM; summary of the method: as §1
Serum [15] = experiment: Drug level in 90% human serum treated with (4R,7S,10S,13S,16R)-16-((S)-2-((S)-2-amino-5-guanidinopentanamido)propanamido)-7,10-dibenzyl-13-(3-guanidinopropyl)-6,9,12,15-tetraoxo-1,2-dithia-5,8,11,14-tetraazacycloheptadecane-4-carboxylic acid at 1 mM after 30 mins by ESI-RP-HPLC method; assay type: ADME, cell-free; conditions: 0.5 h, 1000 µM; summary of the method: as §1

T1 sequence (P61073 whole entry): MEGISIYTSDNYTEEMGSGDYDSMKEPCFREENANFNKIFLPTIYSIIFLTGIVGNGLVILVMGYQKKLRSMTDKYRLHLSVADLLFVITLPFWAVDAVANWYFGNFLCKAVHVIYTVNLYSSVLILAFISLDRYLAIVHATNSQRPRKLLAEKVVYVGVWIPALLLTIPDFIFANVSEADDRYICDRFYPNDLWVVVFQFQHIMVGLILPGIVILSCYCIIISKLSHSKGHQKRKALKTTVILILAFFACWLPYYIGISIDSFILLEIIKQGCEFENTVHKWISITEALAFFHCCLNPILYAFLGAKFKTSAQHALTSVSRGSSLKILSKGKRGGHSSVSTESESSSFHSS
Atypical chemokine receptor 3 (Homo sapiens), sequence (P25106 whole entry): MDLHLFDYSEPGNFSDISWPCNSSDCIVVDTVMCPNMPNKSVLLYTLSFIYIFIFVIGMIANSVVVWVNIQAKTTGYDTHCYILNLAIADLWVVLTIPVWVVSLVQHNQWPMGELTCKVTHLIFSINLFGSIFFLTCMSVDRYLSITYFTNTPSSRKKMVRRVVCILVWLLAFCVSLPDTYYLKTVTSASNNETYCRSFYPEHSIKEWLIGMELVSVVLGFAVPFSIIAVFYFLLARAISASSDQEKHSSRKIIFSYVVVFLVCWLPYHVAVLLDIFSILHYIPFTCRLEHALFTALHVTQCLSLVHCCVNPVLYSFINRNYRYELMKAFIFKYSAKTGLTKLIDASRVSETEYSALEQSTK

CC(=O)N[C@@H](CCCNC(=N)N)C(=O)N[C@@H](C)C(=O)N[C@H]1C(=O)N[C@@H](CCCNC(=N)N)C(=O)N[C@@H](Cc2ccccc2)C(=O)N[C@@H](Cc2ccccc2)C(=O)N[C@H](C(=O)O)CSSC1(C)C
IC50 [1]: > 10000 nM

CC(=O)N[C@@H](CCCNC(=N)N)C(=O)N[C@@H](C)C(=O)N[C@@H]1CSSC(C)(C)[C@@H](C(=O)O)NC(=O)[C@H](Cc2ccccc2)NC(=O)[C@H](Cc2cccc3ccccc23)NC(=O)[C@H](CCCNC(=N)N)NC1=O
IC50 [1]: 3690 nM

CC(=O)N[C@@H](CCCNC(=N)N)C(=O)N[C@@H](C)C(=O)N[C@@H]1CSSC(C)(C)[C@@H](C(=O)O)NC(=O)[C@H](Cc2ccccc2)NC(=O)[C@H](Cc2ccc3ccccc3c2)NC(=O)[C@H](CCCNC(=N)N)NC1=O
IC50 [1]: 22 nM

CC(=O)N[C@@H](CCCNC(=N)N)C(=O)N[C@@H](C)C(=O)N[C@@H]1CSSC(C)(C)[C@@H](C(=O)O)NC(=O)[C@H](Cc2ccc([N+](=O)[O-])cc2)NC(=O)[C@H](Cc2ccccc2)NC(=O)[C@H](CCCNC(=N)N)NC1=O
IC50 [1]: > 10000 nM

CC(=O)N[C@@H](CCCNC(=N)N)C(=O)N[C@@H](C)C(=O)N[C@@H]1CSSC(C)(C)[C@@H](C(=O)O)NC(=O)[C@H](Cc2ccccc2)NC(=O)[C@H](Cc2ccc(Cl)cc2)NC(=O)[C@H](CCCNC(=N)N)NC1=O
IC50 [1]: 70 nM

CC(=O)N[C@@H](CCCNC(=N)N)C(=O)N[C@@H](C)C(=O)N[C@@H]1CSSC(C)(C)[C@@H](C(=O)O)NC(=O)[C@H](Cc2ccccc2)NC(=O)[C@H](Cc2cnc[nH]2)NC(=O)[C@H](CCCNC(=N)N)NC1=O
IC50 [1]: > 10000 nM

CC(=O)N[C@@H](CCCNC(=N)N)C(=O)N[C@@H](C)C(=O)N[C@@H]1CSSC(C)(C)[C@@H](C(=O)O)NC(=O)[C@H](Cc2ccccc2)NC(=O)[C@H](Cc2ccc([N+](=O)[O-])cc2)NC(=O)[C@H](CCCNC(=N)N)NC1=O
IC50 [1]: 210 nM

CC(=O)N[C@@H](CCCNC(=N)N)C(=O)N[C@@H](C)C(=O)N[C@@H]1CSSC(C)(C)[C@@H](C(=O)O)NC(=O)[C@H](Cc2cnc[nH]2)NC(=O)[C@H](Cc2ccccc2)NC(=O)[C@H](CCCNC(=N)N)NC1=O
IC50 [1]: 6 nM

CC(=O)N[C@@H](CCCNC(=N)N)C(=O)N[C@@H](C)C(=O)N[C@@H]1CSSC(C)(C)[C@@H](C(=O)O)NC(=O)[C@H](Cc2ccc3ccccc3c2)NC(=O)[C@H](Cc2ccccc2)NC(=O)[C@H](CCCNC(=N)N)NC1=O
IC50 [1]: 1800 nM

CC(=O)N[C@@H](CCCNC(=N)N)C(=O)N[C@@H](C)C(=O)N[C@@H]1CSSC(C)(C)[C@@H](C(=O)O)NC(=O)[C@H](Cc2ccc(O)cc2)NC(=O)[C@H](Cc2ccccc2)NC(=O)[C@H](CCCNC(=N)N)NC1=O
IC50 [1]: 360 nM

CC(=O)N[C@@H](CCCNC(=N)N)C(=O)N[C@@H](C)C(=O)N[C@H]1C(=O)N[C@@H](CCCNC(=N)N)C(=O)N[C@@H](Cc2ccccc2)C(=O)N[C@@H](Cc2ccccc2)C(=O)N[C@H](C(=O)O)C(C)(C)SSC1(C)C
IC50 [1]: 1530 nM

CC(=O)N[C@@H](CCCNC(=N)N)C(=O)N[C@@H](C)C(=O)N[C@@H]1CSSC(C)(C)[C@@H](C(=O)O)NC(=O)[C@H](Cc2ccccc2)NC(=O)[C@H](Cc2ccccc2)NC(=O)[C@H](CCCNC(=N)N)NC1=O
IC50 [1]: 40 nM

CC(=O)N[C@@H](CCCNC(=N)N)C(=O)N[C@@H](C)C(=O)N[C@@H]1CSSC(C)(C)[C@@H](C(=O)O)NC(=O)[C@H](Cc2ccccc2)NC(=O)[C@H](Cc2ccc(O)cc2)NC(=O)[C@H](CCCNC(=N)N)NC1=O
IC50 [1]: 2140 nM

CC(=O)N[C@@H](CCCNC(=N)N)C(=O)N[C@@H](C)C(=O)N[C@@H]1CSSC(C)(C)[C@@H](C(=O)O)NC(=O)[C@H](Cc2cccc3ccccc23)NC(=O)[C@H](Cc2ccccc2)NC(=O)[C@H](CCCNC(=N)N)NC1=O
IC50 [1]: 180 nM

CC(=O)N[C@@H](CCCNC(=N)N)C(=O)N[C@@H](C)C(=O)N[C@@H]1CSSC(C)(C)[C@@H](C(=O)O)NC(=O)[C@H](Cc2ccc(Cl)cc2)NC(=O)[C@H](Cc2ccccc2)NC(=O)[C@H](CCCNC(=N)N)NC1=O
IC50 [1]: 1250 nM

c1cc(CN2CCCNCCNCCCNCC2)ccc1CN1CCCNCCNCCCNCC1
inhibition [2]: inactive

CC(=O)N[C@@H](CCCNC(=N)N)C(=O)N[C@@H](C)C(=O)N[C@@H]1CSSC[C@@H](C(=O)O)NC(=O)[C@H](Cc2ccccc2)NC(=O)[C@H](Cc2ccccc2)NC(=O)[C@H](CCCNC(=N)N)NC1=O (Ac-RA[dC]RFFC-OH; disulfide 3-7)
IC50 [3]: 338 nM
IC50 [1]: 53 nM

CC(=O)N[C@@H](CCCNC(=N)N)C(=O)N[C@@H](C)C(=O)N[C@@H]1CSSC(C)(C)[C@@H](C(=O)O)NC(=O)[C@H](Cc2cnc[nH]2)NC(=O)[C@H](Cc2ccc3ccccc3c2)NC(=O)[C@H](CCCNC(=N)N)NC1=O (Ac-RA[dC]R[2Nal]H[Pen]-OH; disulfide 3-7)
inhibition [4]: inactive
remaining at 0.25 h, 1000 µM [5]: 100%
inhibition [6]: inactive
remaining at 2 h, 1000 µM [7]: 100%
IC50 [1]: 1.5 nM
inhibition [8]: inactive
inhibition [9]: Active
remaining at 1.5 h, 1000 µM [10]: 100%
inhibition [11]: Active
remaining at 0.5 h, 1000 µM [12]: 100%
remaining at 1 h, 1000 µM [13]: 100%

C[C@H](N)C(=O)N[C@H]1CSSC[C@@H](C(=O)O)NC(=O)[C@H](Cc2ccccc2)NC(=O)[C@H](Cc2ccccc2)NC(=O)[C@H](CCCNC(=N)N)NC1=O (H-ACRFFC-OH; disulfide 2-6)
Drug metabolism (Serum [14]): Metabolite_Detected

N=C(N)NCCC[C@@H]1NC(=O)[C@@H](N)CSSC[C@@H](C(=O)O)NC(=O)[C@H](Cc2ccccc2)NC(=O)[C@H](Cc2ccccc2)NC1=O (H-CRFFC-OH; disulfide 1-5)
Drug metabolism (Serum [15]): Metabolite_Detected

C[C@H](NC(=O)[C@@H](N)CCCNC(=N)N)C(=O)N[C@H]1CSSC[C@@H](C(=O)O)NC(=O)[C@H](Cc2ccccc2)NC(=O)[C@H](Cc2ccccc2)NC(=O)[C@H](CCCNC(=N)N)NC1=O (H-RACRFFC-OH; disulfide 3-7)
remaining at 0.25 h, 1000 µM [5]: 67%
remaining at 2 h, 1000 µM [7]: 0%
IC50 [1]: 6200 nM
remaining at 1.5 h, 1000 µM [10]: 0%
remaining at 0.5 h, 1000 µM [12]: 0%
remaining at 1 h, 1000 µM [13]: 0%
